Data as given in ChEMBL document CHEMBL4304758, “Development of Peptide-Based Sirtuin Defatty-Acylase Inhibitors Identified by the Fluorescence Probe, SFP3, That Can Efficiently Measure Defatty-Acylase Activity of Sirtuin” (J Med Chem, 2019).
Residues, ends and D or L forms follow the SMILES beside them. *: point of attachment. Phenylacetyl(4-E-phenylazo) = O=C(Cc1ccc(/N=N/c2ccccc2)cc1)*; X2 = CN(C)c1ccc(/N=N/c2ccc(C(=O)*)cc2)cc1

Legend:
[1] = target: T1, NAD-dependent protein deacetylase sirtuin-2 (Homo sapiens, UniProt Q8IXJ6); test: Inhibition of recombinant human SIRT2 deacylation activity using Fluor de Lys Sirt2 as substrate measured at 5 mins interval for 30 mins in presence of NAD+ by fluorescence assay
T1 sequence (Q8IXJ6 whole entry): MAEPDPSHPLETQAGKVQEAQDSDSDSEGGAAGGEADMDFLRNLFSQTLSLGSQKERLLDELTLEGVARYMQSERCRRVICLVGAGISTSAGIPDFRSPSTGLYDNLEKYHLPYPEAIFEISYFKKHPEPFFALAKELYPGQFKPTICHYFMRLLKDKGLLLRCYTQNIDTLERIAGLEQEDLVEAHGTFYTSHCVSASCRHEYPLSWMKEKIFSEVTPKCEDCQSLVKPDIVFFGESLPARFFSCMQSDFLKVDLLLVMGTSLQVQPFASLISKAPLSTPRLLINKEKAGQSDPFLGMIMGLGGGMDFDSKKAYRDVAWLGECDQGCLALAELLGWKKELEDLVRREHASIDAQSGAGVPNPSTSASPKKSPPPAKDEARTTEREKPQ

[2] = target: T1, NAD-dependent protein deacetylase sirtuin-2; test: Inhibition of recombinant human SIRT2 defatty-acylase activity using SFP3 as substrate measured at 5 mins interval for 60 mins in presence of NAD+ by fluorescence assay
[3] = target: T2, NAD-dependent protein deacetylase sirtuin-1 (Homo sapiens, UniProt Q96EB6); test: Inhibition of recombinant human C-terminal His6-tagged SIRT1 (Met1 to Ser747 residues) defatty-acylase activity expressed in Escherichia coli using SFP3 as substrate measured at 5 mins interval for 60 mins in presence of NAD+ by fluorescence assay
T2 sequence (Q96EB6 whole entry): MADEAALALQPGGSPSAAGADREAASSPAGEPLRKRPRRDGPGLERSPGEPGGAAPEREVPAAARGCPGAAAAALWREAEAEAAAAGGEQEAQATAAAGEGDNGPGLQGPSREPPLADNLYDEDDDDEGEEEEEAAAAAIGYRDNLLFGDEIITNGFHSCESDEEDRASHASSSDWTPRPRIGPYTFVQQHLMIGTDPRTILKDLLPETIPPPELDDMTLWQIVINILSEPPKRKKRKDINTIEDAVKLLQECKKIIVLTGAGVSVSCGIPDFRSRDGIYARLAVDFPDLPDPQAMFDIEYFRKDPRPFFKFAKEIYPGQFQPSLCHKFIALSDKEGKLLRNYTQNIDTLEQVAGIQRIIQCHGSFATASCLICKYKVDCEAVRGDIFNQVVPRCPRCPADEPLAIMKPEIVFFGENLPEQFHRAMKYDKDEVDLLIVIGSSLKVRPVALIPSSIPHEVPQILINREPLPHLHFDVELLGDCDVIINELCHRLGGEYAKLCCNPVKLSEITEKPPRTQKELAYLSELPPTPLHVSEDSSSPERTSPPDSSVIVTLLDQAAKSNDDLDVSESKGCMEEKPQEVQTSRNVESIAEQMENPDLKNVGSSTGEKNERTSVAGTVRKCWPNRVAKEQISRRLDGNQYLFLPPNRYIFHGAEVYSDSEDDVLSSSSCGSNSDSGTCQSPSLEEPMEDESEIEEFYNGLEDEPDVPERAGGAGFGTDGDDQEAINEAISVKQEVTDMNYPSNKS

[4] = target: T1, NAD-dependent protein deacetylase sirtuin-2; test: Inhibition of recombinant human SIRT2 demyristoylase activity using p53(Myr)-AMC as substrate measured after 3 hrs in presence of NAD+ and trypsin by fluorescence assay
[5] = target: T3, NAD-dependent protein deacetylase sirtuin-3, mitochondrial (Homo sapiens, UniProt Q9NTG7); test: Inhibition of recombinant human SIRT3 (118 to 399 residues) demyristoylase activity expressed in Escherichia coli using p53(Myr)-AMC as substrate measured after 3 hrs in presence of NAD+ and trypsin by fluorescence assay
T3 sequence (Q9NTG7 whole entry): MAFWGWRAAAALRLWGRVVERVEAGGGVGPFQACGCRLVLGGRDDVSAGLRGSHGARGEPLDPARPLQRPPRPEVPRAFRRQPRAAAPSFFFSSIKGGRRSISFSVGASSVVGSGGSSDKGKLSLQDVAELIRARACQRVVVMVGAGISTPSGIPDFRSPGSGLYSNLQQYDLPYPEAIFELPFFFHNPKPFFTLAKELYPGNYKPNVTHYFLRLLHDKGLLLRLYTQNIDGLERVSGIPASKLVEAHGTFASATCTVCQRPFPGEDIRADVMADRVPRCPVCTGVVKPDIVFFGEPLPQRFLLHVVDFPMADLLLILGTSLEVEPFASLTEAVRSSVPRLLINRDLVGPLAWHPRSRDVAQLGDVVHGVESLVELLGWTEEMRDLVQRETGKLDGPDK

[6] = target: T2, NAD-dependent protein deacetylase sirtuin-1; test: Inhibition of recombinant human C-terminal His6-tagged SIRT1 (Met1 to Ser747 residues) demyristoylase activity expressed in Escherichia coli using p53(Myr)-AMC as substrate measured after 3 hrs in presence of NAD+ and trypsin by fluorescence assay
Procedure, shortened: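 SIRT1 at 14 nM final with 50 μM p53(Myr)-AMC and 500 μM NAD⁺ in Tris-HCl pH 8.0/NaCl/DTT/Triton buffer, 0.5% DMSO, 3 h at room temperature. Trypsin (100 nM final) plus nicotinamide (1 mM final) then added. Fluorescence Ex 355/Em 460 nm read every 5 min for 20 min at 37 °C. n = 3.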

[7] = target: T3, NAD-dependent protein deacetylase sirtuin-3, mitochondrial; test: Inhibition of recombinant human SIRT3 (118 to 399 residues) defatty-acylase activity expressed in Escherichia coli using SFP3 as substrate measured at 5 mins interval for 60 mins in presence of NAD+ by fluorescence assay
[8] = target: T1, NAD-dependent protein deacetylase sirtuin-2; test: Drug metabolism assessed as recombinant human SIRT2-mediated deacylation by measuring dabcyl formation at 20 uM measured up to 4 hrs in presence of NAD+ by HPLC analysis; type: ADME
Procedure, shortened: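 Compound at 20 μM final (0.2% DMSO) with 350 nM SIRT2 and 500 μM NAD⁺ at 37 °C in buffer I: 50 mM Tris-HCl pH 8.0, 150 mM NaCl, 1 mM DTT, 0.05% Triton X-100. Aliquots taken at 0 and 4 h. Reversed-phase HPLC, TFA water/acetonitrile gradient. Detection at 510, 350 or 254 nm depending on compound.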

Row | Structure (SMILES) | IC50 [1] | IC50 [2] | IC50 [3] | IC50 [4] | IC50 [5] | IC50 [6] | IC50 [7] | Drug metabolism [8]
1 | CC[C@H](C)[C@H](NC(=O)[C@H](CCCCNC(=O)Cc1ccc(/N=N/c2ccccc2)cc1)NC(=O)[C@@H](NC(C)=O)C(C)C)C(=O)N[C@@H](CCCCN)C(=O)N[C@@H](CCCCN)C(N)=O (Ac-VK(Phenylacetyl(4-E-phenylazo))IKK-NH2) | 120 nM | 120 nM | 1400 nM | 520 nM |  | 430 nM |  | 
2 | CC[C@H](C)[C@H](NC(=O)[C@@H](NC(=O)[C@H](CCCCNC(=O)c1ccc(/N=N/c2ccc(N(C)C)cc2)cc1)NC(=O)[C@H](CC(=O)O)NC(=O)[C@H](CO)NC(C)=O)[C@@H](C)O)C(N)=O (Ac-SDK(X2)TI-NH2) | 1200 nM | > 2000 nM | > 2000 nM | > 2000 nM |  |  | > 2000 nM | 
3 | CC[C@H](C)[C@H](NC(=O)[C@H](CCCNC(=N)N)NC(C)=O)C(=O)N[C@@H](CCCCNC(=O)c1ccc(/N=N/c2ccc(N(C)C)cc2)cc1)C(=O)N[C@@H](CCCNC(=N)N)C(=O)N[C@@H](Cc1ccc(O)cc1)C(N)=O (Ac-RIK(X2)RY-NH2) | 1600 nM | 430 nM | > 2000 nM | 1600 nM |  |  | 770 nM | Metabolite_Detected
4 | CC[C@H](C)[C@H](NC(C)=O)C(=O)N[C@@H](CCCCNC(=O)Cc1ccc(/N=N/c2ccccc2)cc1)C(=O)N[C@@H](CCCNC(=N)N)C(N)=O | 110 nM | 63 nM | 270 nM | 250 nM |  | 84 nM |  | 

Continued, values first:

Row | IC50 [1] | IC50 [2] | IC50 [3] | IC50 [4] | IC50 [5] | IC50 [6] | IC50 [7] | Drug metabolism [8] | Structure (SMILES)
5 | > 1000 nM | > 2000 nM |  |  |  |  |  |  | CCCCCCCCCCCCCC(=O)NCCCC[C@H](NC(=O)OCc1ccccc1)C(=O)Nc1ccccc1
6 | 180 nM | 19 nM | 48 nM | 51 nM | 340 nM | 71 nM | 77 nM |  | CC[C@H](C)[C@H](NC(=O)[C@H](CCCNC(=N)N)NC(C)=O)C(=O)N[C@@H](CCCCNC(=O)Cc1ccc(/N=N/c2ccccc2)cc1)C(=O)N[C@@H](CCCNC(=N)N)C(=O)N[C@@H](Cc1ccc(O)cc1)C(N)=O (Ac-RIK(Phenylacetyl(4-E-phenylazo))RY-NH2)
7 | 400 nM | > 2000 nM | > 2000 nM | > 2000 nM |  |  | > 2000 nM |  | C[C@H](NC(=O)[C@H](CCCCNC(=O)Cc1ccc(/N=N/c2ccc(OCCc3ccccc3)cc2)cc1)NC(=O)OCc1ccccc1)C(N)=O
8 | 580 nM | 1500 nM | > 2000 nM | > 2000 nM |  |  | > 2000 nM |  | CC[C@H](C)[C@H](NC(=O)[C@@H](NC(=O)[C@H](CCCCNC(=O)Cc1ccc(/N=N/c2ccccc2)cc1)NC(=O)[C@H](CC(=O)O)NC(=O)[C@H](CO)NC(C)=O)[C@@H](C)O)C(N)=O (Ac-SDK(Phenylacetyl(4-E-phenylazo))TI-NH2)
